# Calls of active or inactive are those of the source. The calls are words filed in the database; no cut-off is given here.
# Assays:
# [1] = Antiproliferative activity against Hs683 cells after 72 hrs by MTT assay; assay type: functional, cell-based, Homo sapiens, Hs 683; conditions: Homo sapiens, Hs 683, 72 h
# Summary of the method: (§1)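 Cells cultured with each compound for three days; growth then read by the MTT colorimetric assay and reported as IC50 (µM).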
# [2] = Antiproliferative activity against U373MG cells after 72 hrs by MTT assay; assay type: functional, cell-based, Homo sapiens, U-373MG ATCC; conditions: Homo sapiens, U373 MG, 72 h; summary of the method: as §1
# HCT-15 = test: Antiproliferative activity against HCT15 cells after 72 hrs by MTT assay; assay type: functional, cell-based, Homo sapiens; conditions: Homo sapiens, HCT-15, 72 h; summary of the method: as §1
# LoVo = test: Antiproliferative activity against LoVo cells after 72 hrs by MTT assay; assay type: functional, cell-based, Homo sapiens; conditions: Homo sapiens, LoVo, 72 h; summary of the method: as §1
# A549 = test: Antiproliferative activity against A549 cells after 72 hrs by MTT assay; assay type: functional, cell-based, Homo sapiens; conditions: Homo sapiens, A549, 72 h; summary of the method: as §1
# MCF7 [3] = test: Antiproliferative activity against MCF7 cells after 72 hrs by MTT assay; assay type: functional, cell-based, Homo sapiens; conditions: Homo sapiens, MCF7, 72 h; summary of the method: as §1
# [4] = Toxicity in ip dosed B6D2F1 mouse; assay type: organism-based; conditions: in vivo
# Summary of the method: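 Acute MTD was set by a single i.p. dose to groups of three healthy female B6D2F1 mice, at 2.5, 5, 10, 20, 40, 80 and 160 mg/kg. The MTD is the dose just below the lowest dose that killed at least one mouse.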
# L1210 [5] = test: Antitumor activity in L1210 cells xenografted B6D2F1 mouse at 10 mg/kg, ip relative to control; assay type: functional; conditions: route intraperitoneal
# Summary of the method: (§2)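 Mice grafted with L1210 leukaemia cells on day 0, then dosed i.p. four times weekly on days 1-4 and 8-11. Five mice per group. Outcome is %T/C, the median survival of treated over control. Kruskal-Wallis test followed by Dunn comparisons against control.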
# L1210 [6] = test: Antitumor activity in L1210 cells xenografted B6D2F1 mouse at 20 mg/kg, ip relative to control; assay type: functional; conditions: route intraperitoneal; summary of the method: as §2
# L1210 [7] = test: Antitumor activity in L1210 cells xenografted B6D2F1 mouse at 40 mg/kg, ip relative to control; assay type: functional; conditions: route intraperitoneal; summary of the method: as §2
# L1210 [8] = test: Antitumor activity in L1210 cells xenografted B6D2F1 mouse at 80 mg/kg, ip relative to control; assay type: functional; conditions: route intraperitoneal; summary of the method: as §2
# L1210 [9] = test: Antitumor activity in L1210 cells xenografted B6D2F1 mouse at 120 mg/kg, ip relative to control; assay type: functional; conditions: route intraperitoneal; summary of the method: as §2
# Mus musculus [10] = test: Toxicity in B6D2F1 mouse at 120 mg/kg, ip; assay type: organism-based; parameters: dose 120 mg/kg, route intraperitoneal; conditions: in vivo
# Summary of the method: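 Healthy female B6D2F1 mice, 10 per group, dosed i.p. in DMSO/saline (5:95 v/v) three times weekly for five weeks at two levels set relative to MTD; sacrificed 3 days after final dose; platelet, RBC and WBC counted by Coulter counter.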
# Mus musculus [11] = test: Hematotoxicity in ip dosed B6D2F1 mouse assessed as decrease in platelet count; assay type: organism-based; conditions: in vivo
# Summary of the method: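 Healthy female B6D2F1 mice, 10 per group, dosed i.p. three times weekly for five weeks at two dose levels set relative to MTD. Vehicle DMSO/saline 5:95 v/v. Killed 3 days after the last dose; blood platelet, RBC and WBC counts taken with a Coulter counter.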
# [12] = target: T1, DNA topoisomerase 1 (Homo sapiens) (UniProt P11387); test: Inhibition of human topoisomerase 1 by DNA unwinding test
# T1 sequence (whole entry): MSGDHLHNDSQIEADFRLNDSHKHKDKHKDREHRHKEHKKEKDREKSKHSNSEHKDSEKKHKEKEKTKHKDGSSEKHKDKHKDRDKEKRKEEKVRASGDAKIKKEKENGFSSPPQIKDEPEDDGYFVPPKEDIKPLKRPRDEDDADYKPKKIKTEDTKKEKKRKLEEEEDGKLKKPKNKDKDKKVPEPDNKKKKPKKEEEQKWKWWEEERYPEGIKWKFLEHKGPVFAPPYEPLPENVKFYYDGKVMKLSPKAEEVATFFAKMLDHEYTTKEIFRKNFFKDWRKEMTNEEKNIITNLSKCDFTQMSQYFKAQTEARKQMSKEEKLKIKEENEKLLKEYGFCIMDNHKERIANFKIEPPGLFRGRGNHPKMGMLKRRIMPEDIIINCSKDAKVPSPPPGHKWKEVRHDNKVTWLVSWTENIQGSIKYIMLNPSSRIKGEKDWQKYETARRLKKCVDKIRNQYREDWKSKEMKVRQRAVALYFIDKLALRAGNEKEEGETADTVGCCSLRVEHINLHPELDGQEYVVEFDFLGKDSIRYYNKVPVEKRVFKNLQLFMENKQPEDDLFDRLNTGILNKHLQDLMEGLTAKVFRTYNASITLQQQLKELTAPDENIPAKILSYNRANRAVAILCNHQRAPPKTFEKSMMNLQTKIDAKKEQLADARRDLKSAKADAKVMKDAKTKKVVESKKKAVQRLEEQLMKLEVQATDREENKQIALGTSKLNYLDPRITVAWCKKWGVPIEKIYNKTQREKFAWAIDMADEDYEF
# Summary of the method: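 DNA unwinding assay: relaxed pBR322 plasmid converted to supercoiled form in presence of topoisomerase I; compounds at final 4–32 µM (one up to 15–55 µM); ethidium bromide-stained agarose gels; UC50 taken as concentration shifting relaxed band to midpoint between supercoiled and relaxed states.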
# [13] = target: DNA topoisomerase 2-alpha (Homo sapiens) (UniProt P11388); test: Inhibition of human topoisomerase 2-mediated kinetoplast DNA […] at 50 uM
# Summary of the method: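 Topoisomerase II strand-passage activity by kDNA decatenation; compounds at 50 µM; catenated networks stay in wells, decatenated kDNA enters ethidium bromide-stained agarose gel; no-enzyme and no-drug reactions as controls.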
# MCF7 [14] = test: Induction of apoptosis in human MCF7 cells assessed as p53 activation; assay type: functional, cell-based
# Summary of the method: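 MCF-7 cells treated and p53 activation assessed by immunoblotting, with tubulin as loading control. Adriamycin (2.5 µM, 24 h) served as positive control.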
# Homo sapiens = organism: Homo sapiens; test: Inhibition of human topoisomerase 2 at 50 uM by plasmid linearization assay
# DNA topoisomerase 2-alpha (Homo sapiens), sequence (P11388 whole entry): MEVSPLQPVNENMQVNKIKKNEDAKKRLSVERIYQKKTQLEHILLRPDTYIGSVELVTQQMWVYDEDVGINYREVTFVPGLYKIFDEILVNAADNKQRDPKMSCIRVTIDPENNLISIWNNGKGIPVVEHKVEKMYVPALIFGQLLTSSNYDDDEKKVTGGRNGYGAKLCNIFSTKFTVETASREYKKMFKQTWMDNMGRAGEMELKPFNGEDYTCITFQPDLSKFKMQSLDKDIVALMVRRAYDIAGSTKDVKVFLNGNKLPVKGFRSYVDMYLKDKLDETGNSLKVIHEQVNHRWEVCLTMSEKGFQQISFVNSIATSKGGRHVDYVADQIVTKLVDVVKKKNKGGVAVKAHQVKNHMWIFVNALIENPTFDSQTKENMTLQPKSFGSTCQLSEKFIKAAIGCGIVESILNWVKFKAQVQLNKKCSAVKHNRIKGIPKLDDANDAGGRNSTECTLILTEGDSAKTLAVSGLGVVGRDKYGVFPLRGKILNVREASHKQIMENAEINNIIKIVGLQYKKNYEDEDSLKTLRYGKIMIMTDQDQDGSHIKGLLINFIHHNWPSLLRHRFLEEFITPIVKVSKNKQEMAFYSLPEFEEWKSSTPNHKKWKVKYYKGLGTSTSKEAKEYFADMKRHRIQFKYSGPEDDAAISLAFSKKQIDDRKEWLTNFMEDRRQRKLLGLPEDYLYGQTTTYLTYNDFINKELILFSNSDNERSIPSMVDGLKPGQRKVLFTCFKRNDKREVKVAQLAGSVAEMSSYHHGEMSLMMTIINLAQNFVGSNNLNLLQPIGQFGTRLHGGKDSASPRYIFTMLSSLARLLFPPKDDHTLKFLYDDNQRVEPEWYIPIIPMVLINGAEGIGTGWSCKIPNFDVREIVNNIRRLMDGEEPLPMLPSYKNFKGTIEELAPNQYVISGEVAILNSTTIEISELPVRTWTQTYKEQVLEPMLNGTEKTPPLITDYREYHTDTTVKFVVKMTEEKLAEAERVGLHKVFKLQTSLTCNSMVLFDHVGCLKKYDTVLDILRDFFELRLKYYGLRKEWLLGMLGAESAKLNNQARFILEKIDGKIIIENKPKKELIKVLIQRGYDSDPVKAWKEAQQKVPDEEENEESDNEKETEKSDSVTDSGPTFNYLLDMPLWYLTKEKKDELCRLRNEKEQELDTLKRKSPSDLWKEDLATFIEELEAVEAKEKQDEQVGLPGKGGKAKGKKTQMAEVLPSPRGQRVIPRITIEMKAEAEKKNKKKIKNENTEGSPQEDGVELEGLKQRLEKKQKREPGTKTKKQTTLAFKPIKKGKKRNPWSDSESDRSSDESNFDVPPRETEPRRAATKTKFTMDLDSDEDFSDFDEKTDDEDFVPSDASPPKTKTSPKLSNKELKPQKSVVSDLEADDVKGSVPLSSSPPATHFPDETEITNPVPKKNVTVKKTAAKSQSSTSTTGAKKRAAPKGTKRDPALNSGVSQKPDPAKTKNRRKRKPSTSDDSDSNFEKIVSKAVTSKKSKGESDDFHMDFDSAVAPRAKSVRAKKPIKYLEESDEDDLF
Compound,IC50 [1] [µM],IC50 [2] [µM],IC50 (HCT-15) [µM],IC50 (LoVo) [µM],IC50 (A549) [µM],IC50 (MCF7 [3]) [µM],MTD [4] [mg/kg],Activity (L1210 [5]) [%],Activity (L1210 [6]) [%],Activity (L1210 [7]) [%],Activity (L1210 [8]) [%],Activity (L1210 [9]) [%],Activity (Mus musculus [10]),Activity (Mus musculus [11]),UC50 [12] [µM],Activity [13],Activity (MCF7 [14]),Activity (Homo sapiens)
CN(C)CCN1C(=O)c2cccc3cc(/N=C\c4ccc5c(c4)OCO5)cc(c23)C1=O,> 10,> 10,9,8.3,> 10,> 10,80,115,150,165,288,41,Toxic,Toxic,–,–,–,–
CN(C)CCN1C(=O)c2cccc3cc(/N=C\c4cc(O)ccc4O)cc(c23)C1=O,–,–,–,–,–,–,–,–,–,–,–,–,–,–,13,Active,Active,Active

# — ChEMBL document CHEMBL1148725, “2,2,2-Trichloro-N-({2-[2-(dimethylamino)ethyl]-1,3-dioxo-2,3-dihydro-1H-benzo[de]isoquinolin- 5-yl}carbamoyl)acetamide (UNBS3157), a novel nonhematotoxic naphthalimide derivative with potent antitumor activity” (J Med Chem, 2007)
